In ChEMBL document CHEMBL2086296, “Synthesis of novel quinoline-2-one based chalcones of potential anti-tumor activity” (Eur J Med Chem, 2012):

Tests used:
HOP-62 = assay: Cytotoxicity against human HOP62 cells after 24 hrs by SRB assay; assay type: functional; conditions: HOP-62, 24 h
In short: (§1)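 NCI 60-line screen. Cells in RPMI 1640 with 5% FBS and 2 mM L-glutamine, seeded at 5,000–40,000 cells/well by doubling time, then incubated 24 h at 37 °C, 5% CO2 before dosing. Time-zero plates fixed with TCA at drug addition. DMSO stocks diluted in medium with gentamicin to five concentrations, […]. Protein read by SRB staining. GI50, TGI and LC50 derived relative to control and time-zero.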

NCI-H226 [1] = assay: (§2) Cytotoxicity against human NCI-H226 cells after 24 hrs by SRB assay; assay type: functional; conditions: NCI-H226, 24 h; in short: as §1
NCI-H522 = assay: Cytotoxicity against human NCI-H522 cells after 24 hrs by SRB assay; assay type: functional; conditions: NCI-H522, 24 h; in short: as §1
A549 = assay: Cytotoxicity against human A549 cells after 24 hrs by SRB assay; assay type: functional; conditions: A549, 24 h; in short: as §1
COLO 205 [2] = assay: (§3) Cytotoxicity against human COLO205 cells after 24 hrs by SRB assay; assay type: functional; conditions: COLO 205, 24 h; in short: as §1
HCT-15 [3] = assay: (§4) Cytotoxicity against human HCT15 cells after 24 hrs by SRB assay; assay type: functional; conditions: HCT-15, 24 h; in short: as §1
HCC 2998 = assay: Cytotoxicity against human HCC2998 cells after 24 hrs by SRB assay; assay type: functional; conditions: HCC 2998, 24 h; in short: as §1
SK-MEL-28 [4] = assay: (§5) Cytotoxicity against human SK-MEL-28 cells after 24 hrs by SRB assay; assay type: functional; conditions: SK-MEL-28, 24 h; in short: as §1
CAKI-1 = assay: Cytotoxicity against human CAKI-1 cells after 24 hrs by SRB assay; assay type: functional; conditions: CAKI-1, 24 h; in short: as §1
TK-10 [5] = assay: (§6) Cytotoxicity against human TK10 cells after 24 hrs by SRB assay; assay type: functional; conditions: TK-10, 24 h
In short: (§7)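 NCI 60-cell screen. Cells are grown in RPMI 1640 with 5% FBS and 2 mM L-glutamine and seeded at 5,000–40,000 cells/well according to doubling time. They are preincubated 24 h at 37 °C in 5% CO2, and Tz plates are TCA-fixed at drug addition. Drug stock is in DMSO, diluted in medium with gentamicin, and tested at five concentrations (100, 10, 1.0, 0.1, […]). Protein is read by SRB staining. GI50, TGI and LC50 are derived relative to time-zero and control wells.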

786-0 = assay: Cytotoxicity against human 786-0 cells after 24 hrs by SRB assay; assay type: functional; conditions: 786-0, 24 h; in short: as §1
DU-145 = assay: Cytotoxicity against human DU145 cells after 24 hrs by SRB assay; assay type: functional; conditions: DU-145, 24 h; in short: as §1
MCF7 = assay: Cytotoxicity against human MCF7 cells after 24 hrs by SRB assay; assay type: functional; conditions: MCF7, 24 h; in short: as §1
T47D = assay: Cytotoxicity against human T47D cells after 24 hrs by SRB assay; assay type: functional; in short: as §7
RPMI-8226 = assay: Cytotoxicity against human RPMI8226 cells after 24 hrs by SRB assay; assay type: cell-based; conditions: rpmi-8226, 24 h
In short: (§8)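 NCI 60-cell screen. Cells grown in RPMI 1640 with 5% FBS and 2 mM L-glutamine, seeded at 5,000–40,000 cells/well, preincubated 24 h at 37 °C in 5% CO2. Drug stock in DMSO, diluted in medium with gentamicin; five final concentrations, 100, 10, 1.0, 0.1 and […]. Time-zero plates were TCA-fixed. Protein read by SRB staining; GI50, TGI and LC50 taken relative to time-zero.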

NCI-H226 [6] = assay: as §2; assay type: cell-based; conditions: nci-h226, 24 h; in short: as §8
NCI-H460 = assay: Cytotoxicity against human NCI-H460 cells after 24 hrs by SRB assay; assay type: cell-based; conditions: nci-h460, 24 h; in short: as §8
COLO 205 [7] = assay: as §3; assay type: cell-based; conditions: colo 205, 24 h; in short: as §8
HCT-15 [8] = assay: as §4; assay type: cell-based; conditions: hct-15, 24 h; in short: as §8
KM12 = assay: Cytotoxicity against human KM12 cells after 24 hrs by SRB assay; assay type: cell-based; conditions: km12, 24 h; in short: as §8
SF-295 = assay: Cytotoxicity against human SF295 cells after 24 hrs by SRB assay; assay type: cell-based; conditions: sf-295, 24 h; in short: as §8
U-251 = assay: Cytotoxicity against human U251 cells after 24 hrs by SRB assay; assay type: cell-based; conditions: u-251, 24 h
In short: (§9)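 NCI 60-cell-line screen: cells grown in RPMI 1640 with 5% FBS and 2 mM L-glutamine, seeded at 5,000–40,000 cells/well by doubling time, and preincubated 24 h at 37 °C in 5% CO2. Time-zero plates were TCA-fixed. DMSO stocks were diluted in medium with gentamicin to five concentrations (100, 10, 1.0, 0.1, […]). Protein was read by SRB, and GI50, TGI and LC50 were derived against time-zero.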

SNB-19 = assay: Cytotoxicity against human SNB19 cells after 24 hrs by SRB assay; assay type: cell-based; conditions: snb-19, 24 h; in short: as §9
HL-60 = assay: Cytotoxicity against human HL60 cells after 24 hrs by SRB assay; assay type: functional; conditions: HL-60, 24 h; in short: as §1
M14 = assay: Cytotoxicity against human M14 cells after 24 hrs by SRB assay; assay type: cell-based; conditions: m14, 24 h; in short: as §8
SK-MEL-28 [9] = assay: as §5; assay type: cell-based; conditions: sk-mel-28, 24 h; in short: as §8
NCI/ADR-RES = assay: Cytotoxicity against human NCI/ADR-RES cells after 24 hrs by SRB assay; assay type: cell-based; in short: as §8
OVCAR-8 = assay: Cytotoxicity against human OVCAR8 cells after 24 hrs by SRB assay; assay type: cell-based; conditions: ovcar-8, 24 h; in short: as §8
SK-OV-3 = assay: Cytotoxicity against human SKOV3 cells after 24 hrs by SRB assay; assay type: cell-based; conditions: sk-ov-3, 24 h; in short: as §9
TK-10 [10] = assay: as §6; assay type: cell-based; conditions: tk-10, 24 h; in short: as §9
MDA-MB-231 = assay: Cytotoxicity against human MDA-MB-231 cells after 24 hrs by SRB assay; assay type: cell-based; conditions: mda-mb-231, 24 h; in short: as §8
BT-549 = assay: Cytotoxicity against human BT549 cells after 24 hrs by SRB assay; assay type: cell-based; conditions: bt-549, 24 h; in short: as §8

Q: For `O=C(/C=C/c1cc2ccccc2[nH]c1=O)/C=C/c1cc2ccccc2[nH]c1=O`, which GI50 (HOP-62) is on record?
A: 3.65 µM

Q: And the TGI (HOP-62)?
A: > 100 µM

Q: What about the GI50 (NCI-H226 [1]) of the same compound?
A: 2.77 µM

Q: What about the TGI (NCI-H226 [1]) of the same compound?
A: 8.01 µM

Q: And the GI50 (NCI-H522)?
A: 2.52 µM

Q: And the GI50 (A549)?
A: 0.764 µM

Q: What about the GI50 (COLO 205 [2]) of the same compound?
A: 2.89 µM

Q: And the TGI (COLO 205 [2])?
A: > 100 µM

Q: What about the GI50 (HCT-15 [3]) of the same compound?
A: 2.02 µM

Q: What about the TGI (HCT-15 [3]) of the same compound?
A: > 100 µM

Q: And the GI50 (HCC 2998)?
A: 0.839 µM

Q: What about the TGI (HCC 2998) of the same compound?
A: 2.22 µM

Q: What about the GI50 (SK-MEL-28 [4]) of the same compound?
A: 4.96 µM

Q: What about the TGI (SK-MEL-28 [4]) of the same compound?
A: > 100 µM

Q: What about the GI50 (CAKI-1) of the same compound?
A: 2.36 µM

Q: And the TGI (CAKI-1)?
A: > 100 µM

Q: And the GI50 (TK-10 [5])?
A: 4.6 µM

Q: What about the TGI (TK-10 [5]) of the same compound?
A: > 100 µM

Q: And the GI50 (786-0)?
A: 2.75 µM

Q: What about the TGI (786-0) of the same compound?
A: 6.82 µM

Q: And the GI50 (DU-145)?
A: 4.18 µM

Q: And the TGI (DU-145)?
A: > 100 µM

Q: What about the GI50 (MCF7) of the same compound?
A: 0.327 µM

Q: And the TGI (MCF7)?
A: > 100 µM

Q: And the GI50 (T47D)?
A: 3.27 µM

Q: And the TGI (T47D)?
A: > 100 µM

Q: And the LC50 (RPMI-8226)?
A: > 100 µM

Q: What about the LC50 (NCI-H226 [6]) of the same compound?
A: > 100 µM

Q: What about the LC50 (NCI-H460) of the same compound?
A: > 100 µM

Q: And the LC50 (COLO 205 [7])?
A: > 100 µM

Q: And the LC50 (HCT-15 [8])?
A: > 100 µM

Q: What about the LC50 (KM12) of the same compound?
A: 5.12 µM

Q: And the LC50 (SF-295)?
A: > 100 µM

Q: What about the LC50 (U-251) of the same compound?
A: > 100 µM

Q: What about the LC50 (SNB-19) of the same compound?
A: > 100 µM

Q: What about the GI50 (HL-60) of the same compound?
A: 3.38 µM

Q: What about the TGI (HL-60) of the same compound?
A: > 100 µM

Q: What about the LC50 (M14) of the same compound?
A: > 100 µM

Q: What about the LC50 (SK-MEL-28 [9]) of the same compound?
A: > 100 µM

Q: What about the LC50 (NCI/ADR-RES) of the same compound?
A: > 100 µM

Q: What about the LC50 (OVCAR-8) of the same compound?
A: > 100 µM

Q: And the LC50 (SK-OV-3)?
A: > 100 µM

Q: And the LC50 (TK-10 [10])?
A: > 100 µM

Q: What about the LC50 (MDA-MB-231) of the same compound?
A: > 100 µM

Q: And the LC50 (BT-549)?
A: > 100 µM
